Each block holds one molecule with its values, some of them ahead of it.
What was measured:
[1] = species on record: Rattus norvegicus; experiment: Delayed Type hypersensitivity (DTH) is measured by increase in ear thickness 24 hours after antigen injection into pinna 10e-3; format: functional
[2] = tested on: Rattus norvegicus; experiment: Compound was tested for intestinal ulcerogenic effect in rats, activity expressed as lesion score at a dose of 100 mg/kg; format: functional
Outline: (§1)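 Normal fed rats were gavaged once daily for three consecutive days at 10–300 mg/kg and killed 24 h after the last dose. Intestines were examined for ulcers, recording incidence per group of 8 and a lesion score (±SE).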

[3] = tested on: Rattus norvegicus; experiment: Compound was tested for intestinal ulcerogenic effect in rats, activity expressed as lesion score at a dose of 10 mg/kg; format: functional; outline: as §1
[4] = tested on: Rattus norvegicus; experiment: Compound was tested for intestinal ulcerogenic effect in rats, activity expressed as lesion score at a dose of 300 mg/kg; format: functional; outline: as §1
[5] = tested on: Rattus norvegicus; experiment: Compound was tested for intestinal ulcerogenic effect in rats at a dose of 100 mg/kg; format: functional; outline: as §1
[6] = tested on: Rattus norvegicus; experiment: Compound was tested for intestinal ulcerogenic effect in rats at a dose of 10 mg/kg; format: functional; outline: as §1
[7] = tested on: Rattus norvegicus; experiment: Compound was tested for intestinal ulcerogenic effect in rats, activity expressed as ulcer incidence at a dose of 100 mg/kg; format: functional; outline: as §1
[8] = tested on: Rattus norvegicus; experiment: Compound was tested for intestinal ulcerogenic effect in rats, activity expressed as ulcer incidence at a dose of 30 mg/kg; format: functional; outline: as §1
[9] = tested on: Rattus norvegicus; experiment: Compound was tested for gastric ulcerogenic effect in rats, activity expressed as lesion length at a dose of 30 mg/kg
[10] = tested on: Rattus norvegicus; experiment: Compound was tested for gastric ulcerogenic effect in rats, activity expressed as lesion length at a dose of 10 mg/kg
[11] = tested on: Rattus norvegicus; experiment: Compound was tested for gastric ulcerogenic effect in rats, activity expressed as lesion length at a dose of 100 mg/kg
[12] = tested on: Rattus norvegicus; experiment: Compound was tested for gastric ulcerogenic effect in rats, activity expressed as lesion length at a dose of 300 mg/kg
[13] = Plasma level data at a dose of 36 mg/kg, iv after 0.5 hr; format: ADME, organism-based; parameters: dose 36 mg/kg, route intravenous; settings: read-out: Plasma level
Outline: (§2)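 Male Lewis rats get a single iv or oral dose of the sodium salt, suspended in 0.4% (w/v) methyl cellulose. Plasma drug levels are measured by HPLC at the timed points and given as mean ± SD, n = 3.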

[14] = Plasma level data at a dose of 36 mg/kg, iv after 12 hr; format: ADME, organism-based; parameters: dose 36 mg/kg, route intravenous; settings: read-out: Plasma level; outline: as §2
[15] = Plasma level data at a dose of 36 mg/kg, iv after 2 hr; format: ADME, organism-based; parameters: dose 36 mg/kg, route intravenous; settings: read-out: Plasma level; outline: as §2
[16] = Plasma level data at a dose of 36 mg/kg, iv after 4 hr; format: ADME, organism-based; parameters: dose 36 mg/kg, route intravenous; settings: read-out: Plasma level; outline: as §2
[17] = Plasma level data at a dose of 36 mg/kg, iv after 6 hr; format: ADME, organism-based; parameters: dose 36 mg/kg, route intravenous; settings: read-out: Plasma level; outline: as §2
[18] = Plasma level data at a dose of 36 mg/kg, po after 12 hr; format: ADME, organism-based; parameters: dose 36 mg/kg, route oral; settings: read-out: Plasma level
Outline: (§3)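 Male Lewis rats given a single po dose of the sodium salt suspended in 0.4% (w/v) methyl cellulose. Plasma drug levels measured by HPLC at set times up to 12 h; values are mean ± SD, n = 3.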

[19] = Plasma level data at a dose of 36 mg/kg, po after 1 hr; format: ADME, organism-based; parameters: dose 36 mg/kg, route oral; settings: read-out: Plasma level; outline: as §2
[20] = Plasma level data at a dose of 36 mg/kg, po after 2 hr; format: ADME, organism-based; parameters: dose 36 mg/kg, route oral; settings: read-out: Plasma level; outline: as §3
[21] = Plasma level data at a dose of 36 mg/kg, po after 4 hr; format: ADME, organism-based; parameters: dose 36 mg/kg, route oral; settings: read-out: Plasma level; outline: as §3
[22] = Plasma level data at a dose of 36 mg/kg, po after 6 hr; format: ADME, organism-based; parameters: dose 36 mg/kg, route oral; settings: read-out: Plasma level; outline: as §3
[23] = species on record: Rattus norvegicus; experiment: Delayed Type hypersensitivity (DTH) is measured by increase in ear thickness 24 hours after antigen injection into pinna (10E-3); format: functional
[24] = tested on: Rattus norvegicus; experiment: Compound was tested in vivo for antiinflammatory activity against chronic adjuvant arthritic rat by therapeutic percentage inhibition 1 degree paw after peroral administration of 3.3 mg/kg of dose; format: functional; settings: route oral
[25] = tested on: Rattus norvegicus; experiment: Compound was tested in vivo for antiinflammatory activity against chronic adjuvant arthritic rat by therapeutic percentage inhibition 1 degree paw after peroral administration of 30 mg/kg of dose; format: functional
[26] = tested on: Rattus norvegicus; experiment: Compound was tested in vivo for antiinflammatory activity against chronic adjuvant arthritic rat by therapeutic percentage inhibition 2 degree paw after peroral administration of 10 mg/kg of dose; format: functional; settings: route oral
[27] = tested on: Rattus norvegicus; experiment: Compound was tested in vivo for antiinflammatory activity against chronic adjuvant arthritic rat by therapeutic percentage inhibition 2 degree paw after peroral administration of 3.3 mg/kg of dose; format: functional; settings: route oral
[28] = tested on: Rattus norvegicus; experiment: Compound was tested in vivo for antiinflammatory activity against chronic adjuvant arthritic rat by therapeutic percentage inhibition 1 degree paw after peroral administration of 10 mg/kg of dose; format: functional; settings: route oral
[29] = tested on: Rattus norvegicus; experiment: Compound was tested in vivo against chronic adjuvant arthritic rat by therapeutic inhibition 2 degree paw. Relative potency with respect to (8-Benzyl-5-hydroxy-1,3-dimethyl-6-propyl-1H,8H-1,3,4b,8,9-pentaaza-fluorene-2,4,7-trione); format: functional
[30] = tested on: Rattus norvegicus; experiment: C(compound) was tested for intestinal Ulcerogenic effect in rats at a dose of 30 mg/kg; format: functional; outline: as §1
[31] = tested on: Rattus norvegicus; experiment: Compound was tested for intestinal Ulcerogenic effect in rats at a dose of 300 mg/kg; format: functional; outline: as §1
[32] = tested on: Rattus norvegicus; experiment: Compound was tested for intestinal Ulcerogenic effect in rats, activity expressed as ulcer incidence at a dose of 300 mg/kg; format: functional; outline: as §1
[33] = tested on: Rattus norvegicus; experiment: Compound was tested for intestinal Ulcerogenic effect in rats, activity expressed as lesion score at a dose of 300 mg/kg; format: functional; outline: as §1
[34] = Plasma level data at a dose of 20 mg/kg, iv after 0.25 hr; format: ADME, organism-based; parameters: dose 20 mg/kg, route intravenous; settings: read-out: Plasma level; outline: as §2
[35] = Plasma level data at a dose of 20 mg/kg, iv after 0.5 hr; format: ADME, organism-based; parameters: dose 20 mg/kg, route intravenous; settings: read-out: Plasma level; outline: as §2
[36] = Plasma level data at a dose of 20 mg/kg, iv after 12 hr; format: ADME, organism-based; parameters: dose 20 mg/kg, route intravenous; settings: read-out: Plasma level; outline: as §2
[37] = Plasma level data at a dose of 20 mg/kg, iv after 1 hr; format: ADME, organism-based; parameters: dose 20 mg/kg, route intravenous; settings: read-out: Plasma level; outline: as §2
[38] = Plasma level data at a dose of 20 mg/kg, iv after 6 hr; format: ADME, organism-based; parameters: dose 20 mg/kg, route intravenous; settings: read-out: Plasma level; outline: as §2
[39] = Plasma level data at a dose of 20mg/kg, po after 0.5 hr; format: ADME, organism-based; settings: read-out: Plasma level; outline: as §2
[40] = Plasma level data at a dose of 20mg/kg, po after 2 hr; format: ADME, organism-based; settings: read-out: Plasma level; outline: as §2
[41] = Plasma level data at a dose of 20 mg/kg, po after 4 hr; format: ADME, organism-based; parameters: dose 20 mg/kg, route oral; settings: read-out: Plasma level; outline: as §2
[42] = Plasma level data at a dose of 20 mg/kg, po after 12 hr; format: ADME, organism-based; parameters: dose 20 mg/kg, route oral; settings: read-out: Plasma level; outline: as §2
[43] = tested on: Rattus norvegicus; experiment: Compound was tested in vivo for antiinflammatory activity against chronic adjuvant arthritic rat by therapeutic inhibition 2 degree paw after peroral administration of 1 mg/kg of dose; format: functional; settings: route oral
[44] = tested on: Rattus norvegicus; experiment: Compound was tested in vivo for antiinflammatory activity against chronic adjuvant arthritic rat by therapeutic inhibition 2 degree paw after peroral administration of 3 mg/kg of dose; format: functional; settings: route oral
[45] = tested on: Rattus norvegicus; experiment: compound was tested for antiinflammatory activity against collagen II arthritis in rats, activity% inhibition in injected paw edema; format: functional
Outline: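 Arthritis induced in rats by injection of bovine articular cartilage type II collagen (dissolved in 0.01 M AcOH, dialysed against saline) mixed 1:1 with incomplete Freund's adjuvant. Paw inflammation checked weekly for 7 weeks. Inhibition = [Δpaw vol(collagen) − Δpaw vol(collagen + drug)]/[Δpaw vol(collagen) − Δpaw vol(ICFA control)] × 100. Bone damage scored by lateral-projection radiography; p ≤ 0.05 by Student's t-test.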

Structure (SMILES): CC(C)=CCc1c(O)n(Cc2ccc(F)cc2)c2nc3c(c(=O)n(C)c(=O)n3C)n2c1=O
DTH [1]: 47.3 10e-3mm
Lesion length [2]: 0 mm rat-1
Lesion length [3]: 0 mm rat-1
Lesion length [4]: 0.2 mm rat-1
Ulcer incidence [5]: 0 number/group
Ulcer incidence [6]: 0 number/group
Ulcer incidence [7]: 0 number/group
Ulcer incidence [8]: 0 number/group
Length [9]: 0.1 mm rat-1
Length [10]: 0 mm rat-1
Length [11]: 0.1 mm rat-1
Length [12]: 3 mm rat-1

concentration at 0.5 h [13]: 107000 ng/mL
concentration at 12 h [14]: 88300 ng/mL
concentration at 2 h [15]: 128000 ng/mL
concentration at 4 h [16]: 72400 ng/mL
concentration at 6 h [17]: 78300 ng/mL
concentration at 12 h [18]: 35900 ng/mL
concentration at 1 h [19]: 23100 ng/mL
concentration at 2 h [20]: 66100 ng/mL
concentration at 4 h [21]: 41800 ng/mL
concentration at 6 h [22]: 21000 ng/mL
Structure (SMILES): CCCc1c(O)n(Cc2ccc(F)cc2)c2nc3c(c(=O)n(C)c(=O)n3C)n2c1=O
DTH [23]: 34.1 10e-3mm
inhibition in vivo at 3.3 mg/kg [24]: 7%
inhibition in vivo at 30 mg/kg ([25]; Rattus norvegicus, po): 47%
Inhibition ([25]; route oral, 30 mg/kg): 47%
inhibition in vivo at 10 mg/kg [26]: 38%
inhibition in vivo at 3.3 mg/kg [27]: 30%
inhibition in vivo at 10 mg/kg [28]: 27%
Relative potency [29]: 0.9
Ulcer incidence [30]: 0 number/group
Ulcer incidence [31]: 0 number/group
Ulcer incidence [32]: 0 number/group
Lesion score [33]: 0 mm rat-1

concentration at 0.25 h [34]: 95100 ng/mL
concentration at 0.5 h [35]: 78600 ng/mL
concentration at 12 h [36]: 10600 ng/mL
concentration at 1 h [37]: 74700 ng/mL
concentration at 6 h [38]: 35100 ng/mL
concentration at 0.5 h [39]: 10800 ng/mL
concentration at 2 h [40]: 21900 ng/mL
concentration at 4 h [41]: 39000 ng/mL
concentration at 12 h [42]: 26700 ng/mL
Structure (SMILES): CC(C)=CCc1c(O)n(Cc2ccccc2)c2nc3c(c(=O)n(C)c(=O)n3C)n2c1=O
inhibition in vivo at 1 mg/kg [43]: 37%
inhibition in vivo at 3 mg/kg [44]: 51%
Inhibition [45]: 0%

Source: ChEMBL document CHEMBL1123282, “Antiinflammatory activity of substituted 6-hydroxypyrimido[2,1-f]purine-2,4,8(1H,3H,9H)-triones. Atypical nonsteroidal antiinflammatory agents” (J Med Chem, 1986)
